The text below walks through data of ChEMBL document CHEMBL3352225, “Bioreductively Activated Reactive Oxygen Species (ROS) Generators as MRSA Inhibitors” (ACS Med Chem Lett, 2014).

Data set [1] deals with Staphylococcus aureus. Description: Antimicrobial activity against methicillin-sensitive Staphylococcus aureus ATCC 29213 after 18 to 20 hrs by microbroth dilution technique. The data set is classed as functional. Summed up:
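MIC taken as the lowest concentration that prevents visible bacterial growth of MSSA 29213, reported in μg/mL.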

For data set [2], the system named is Staphylococcus aureus. Description: Antimicrobial activity against methicillin-resistant Staphylococcus aureus 7425 after 18 to 20 hrs by microbroth dilution technique. It counts as functional. Summed up: (§1)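 Broth microdilution MIC, taken as the lowest concentration preventing visible growth. MRSA 33591 was the reference strain and the others were clinical MRSA isolates. Vancomycin was tested alongside as comparator. Values are reported in μg/mL and μM.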
Background: Dilution methods test growth across graded concentrations, often in twofold steps.

Data set [3] relates to Staphylococcus aureus. The experiment in a line: Antimicrobial activity against methicillin-resistant Staphylococcus aureus 33591 after 18 to 20 hrs by microbroth dilution technique. It counts as functional. Summed up:
as §1

Data set [4] deals with Staphylococcus aureus. Description: Antimicrobial activity against methicillin-resistant Staphylococcus aureus 7419 after 18 to 20 hrs by microbroth dilution technique. The data set is classed as functional. A digest of the protocol: as §1
The subject of data set [5] is Staphylococcus aureus. Description: Antimicrobial activity against methicillin-resistant Staphylococcus aureus B19506 after 18 to 20 hrs by microbroth dilution technique. The data set is classed as functional. A digest of the protocol:
as §1

Data set [6] has as its system Staphylococcus aureus. Description: Antimicrobial activity against methicillin-resistant Staphylococcus aureus K-1 after 18 to 20 hrs by microbroth dilution technique. It counts as functional. Summed up: as §1
In data set [7] the test system is Staphylococcus aureus. The experiment in a line: Antimicrobial activity against methicillin-resistant Staphylococcus aureus 7386 after 18 to 20 hrs by microbroth dilution technique. It counts as functional. A digest of the protocol:
as §1

Data set [8] concerns Staphylococcus aureus. The experiment in a line: Antimicrobial activity against methicillin-resistant Staphylococcus aureus E9902 after 18 to 20 hrs by microbroth dilution technique. The data set is classed as functional. A digest of the protocol:
as §1

The subject of data set [9] is Staphylococcus aureus. The experiment in a line: Antimicrobial activity against methicillin-resistant Staphylococcus aureus E151 after 18 to 20 hrs by microbroth dilution technique. It counts as functional. Summed up:
as §1

Data set [10] deals with Staphylococcus aureus. Description: Antimicrobial activity against methicillin-resistant Staphylococcus aureus E288 after 18 to 20 hrs by microbroth dilution technique. The data set is classed as functional. A digest of the protocol: as §1
The subject of data set [11] is Staphylococcus aureus. Description: Antimicrobial activity against methicillin-resistant Staphylococcus aureus B21838 after 18 to 20 hrs by microbroth dilution technique. The data set is classed as functional. A digest of the protocol: as §1
Data set [12] concerns Staphylococcus aureus. Description: Antimicrobial activity against methicillin-resistant Staphylococcus aureus B853 after 18 to 20 hrs by microbroth dilution technique. It counts as functional. A digest of the protocol: as §1
Data set [13] has as its system Staphylococcus aureus. Description: Antimicrobial activity against methicillin-resistant Staphylococcus aureus B0085 after 18 to 20 hrs by microbroth dilution technique. It counts as functional. Summed up: as §1
The nature of data set [14]: Superoxide generation in buffer at pH 7.4 at 25 uM measured at 1 min interval for 4 mins by luminol-based chemiluminescence assay in presence of DT-diaphorase. Summed up:
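Superoxide from compound plus NQO1 (DT-diaphorase) was followed as a time course by luminol chemiluminescence. The control was compound alone in pH 7.4 buffer.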

Data set [15] is described as follows: Superoxide generation in buffer at pH 7.4 assessed as formation of 2-OH-E+ at 200 to 500 ug/ml measured after 10 mins by dihydroethidium assay in presence of DT-diaphorase. A digest of the protocol: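 Compound was incubated with NQO1 (DT-diaphorase). The DHE-derived products 2-OH-E+ (superoxide-specific) and E+ (nonspecific oxidation) were separated and quantified by HPLC. The control was compound in pH 7.4 buffer without enzyme.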

Data set [16] deals with Staphylococcus aureus. The experiment in a line: Antimicrobial activity against Staphylococcus aureus assessed as intracellular superoxide generation measured as formation of 2-OH-E+ measured after 1 hr by dihydroethidium assay. The data set is classed as functional, organism-based. Summed up: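 Intact S. aureus cells were incubated with DHE across a range of compound concentrations. Products were 2-hydroxyethidium (2-OH-E+), which is superoxide-specific, and ethidium (E+), which comes from nonspecific oxidation. Untreated bacteria served as the control.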

Data set [17] has as its system Staphylococcus aureus. Description: Antimicrobial activity against Staphylococcus aureus assessed as extracellular H2O2 generation at 2 ug/ml measured after 60 mins by Amplex Red-based fluorescence assay. The data set is classed as functional, organism-based. A digest of the protocol: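 S. aureus cells were exposed to compound for 60 min, and H2O2 released into the medium was quantified by Amplex Red fluorescence as a surrogate marker for intracellular ROS. Untreated bacteria served as the control.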

The subject of data set [18] is Staphylococcus aureus. Description: Antimicrobial activity against methicillin-sensitive Staphylococcus aureus ATCC 29213 assessed as intracellular oxidative species generation at 0.5 ug/ml measured after 1 hr by dichlorofluorescein-diacetate fluorescence assay. The data set is classed as functional, organism-based.
The test system of data set [19] is Staphylococcus aureus. Description: Induction of DNA damage in methicillin-sensitive Staphylococcus aureus ATCC 29213 assessed as upregulation of RecA expression at 6.7 times MIC measured after 120 mins by PCR analysis. It counts as functional, organism-based.
Data set [20] deals with Staphylococcus aureus. The experiment in a line: Antimicrobial activity against methicillin-sensitive Staphylococcus aureus ATCC 29213 assessed as growth inhibition at 8 times MIC measured over 3 hrs in presence of thiourea. It counts as functional, organism-based.
Data set [21] can be described thus: Cytotoxicity against human A549 cells after 72 hrs by MTT assay. It counts as cell-based. On the technique in general: Tetrazolium assays rely on reduction of a dye to a coloured formazan, in cell work by metabolically active cells.
Data set [22] can be described thus: Selectivity index, ratio of GI50 for human A549 cells to MIC for methicillin-resistant Staphylococcus aureus 33591.
Data set [23] is described as follows: H2O2 generation in buffer at pH 7.4 at 2 ug/ml measured after 5 mins by Amplex Red-based fluorescence assay in presence of DT-diaphorase.

Each structure is given as a SMILES string. Values after ≈ are worked out from the molar mass of the structure shown. Values joined by “and” are separate entries in the source; they are usually repeats but may differ in a detail not shown here. Identical values can stand only once. Active and inactive are the calls of the source. No cut-off for these calls is given here.

With `C[C@@H]1O[C@@H]1P(=O)(O)O` [FOSFOMYCIN], the lowest concentration to inhibit growth in [1] (MIC) was 8 µg/mL (≈ 57.9 µM).

`CN[C@H](CC(C)C)C(=O)N[C@H]1C(=O)N[C@@H](CC(N)=O)C(=O)N[C@H]2C(=O)N[C@H]3C(=O)N[C@H](C(=O)N[C@H](C(=O)O)c4cc(O)cc(O)c4-c4cc3ccc4O)[C@H](O)c3ccc(c(Cl)c3)Oc3cc2cc(c3O[C@@H]2O[C@H](CO)[C@@H](O)[C@H](O)[C@H]2O[C@H]2C[C@](C)(N)[C@H](O)[C@H](C)O2)Oc2ccc(cc2Cl)[C@H]1O` [VANCOMYCIN]: the MIC – broadly, the lowest concentration that inhibits growth of the organism – in [2] turned out to be 0.12 µg/mL (≈ 0.0828 µM).

Compound `COc1cc(Cn2c3c(c4ccccc4c2=O)C(=O)c2ccccc2C3=O)cc(OC)c1OC` had an MIC in data set [1] of 8 µg/mL (≈ 17.6 µM).

`O=C1c2ccccc2C(=O)c2c1c1ccccc1c(=O)n2Cc1ccc(Cl)cc1`: the MIC in [1] was over 32 µg/mL.

Compound `O=C1c2ccccc2C(=O)c2c1c1ccccc1c(=O)n2Cc1ccc(C(F)(F)F)cc1` registered an MIC in data set [1] of over 32 µg/mL.

For the compound `Cn1c2c(c3ccccc3c1=O)C(=O)c1ccccc1C2=O`, the MIC in data set [1] stood at 1 µg/mL (≈ 3.46 µM).

With `COC(=O)Cn1c2c(c3ccccc3c1=O)C(=O)c1ccccc1C2=O`, the MIC in [1] is over 32 µg/mL.

With `NC[C@H]1O[C@H](O[C@H]2[C@H](O)[C@@H](O[C@H]3O[C@H](CO)[C@@H](O)[C@H](N)[C@H]3O)[C@H](N)C[C@@H]2N)[C@H](N)C[C@@H]1O` [TOBRAMYCIN], in [1], the lowest concentration to inhibit growth (MIC) was 1 µg/mL (≈ 2.14 µM).

In data set [1], `O=C1c2ccccc2C(=O)c2c1c1ccccc1c(=O)n2C1CCCCC1` registered an MIC of over 32 µg/mL.

`CCCn1c2c(c3ccccc3c1=O)C(=O)c1ccccc1C2=O` registered an MIC in data set [1] of over 32 µg/mL.

For `O=C1c2ccccc2C(=O)c2c1c1ccccc1c(=O)n2Cc1ccccc1`, the MIC in [1] is over 32 µg/mL.

`C#CCn1c2c(c3ccccc3c1=O)C(=O)c1ccccc1C2=O`: the MIC in data set [1] was 0.5 µg/mL (≈ 1.6 µM); in data set [3], 0.5 µg/mL and 1.6 µM; in data set [4], 0.12 µg/mL and 0.38 µM; in [5], 0.06 µg/mL and 0.19 µM; in [6], 0.25 µg/mL and 0.8 µM; in data set [2], 0.12 µg/mL and 0.38 µM. Also, the MIC in data set [7] is 1 µg/mL and 3.19 µM; in data set [8], 0.5 µg/mL and 1.6 µM; in data set [9], 0.5 µg/mL and 1.6 µM; in data set [10], 0.5 µg/mL and 1.6 µM; in [11], 0.5 µg/mL and 1.6 µM; in [12] it was 1 µg/mL and 3.19 µM. Further, the MIC in [13] was 0.5 µg/mL and 1.6 µM. In addition, the result in [14], in [15], in data set [17], in [18], in data set [19] and in data set [23] was Active. The Activity entry in data set [16] was “Dose-dependent effect”. Moreover, the “growth inhibition (GI)” value in [20] is “inactive”. In addition, in data set [21], the GI50 (commonly the concentration giving 50% growth inhibition) at 72 h is 8.6 µM. For the same compound, in data set [22], the “Selectivity Index” value was over 5.

With `O=C1c2ccccc2C(=O)c2c1c1ccccc1c(=O)n2Cc1ccc([N+](=O)[O-])cc1`, 8 µg/mL (≈ 19.5 µM) was the least that counted as inhibitory in data set [1] (MIC).

Regarding `CCn1c2c(c3ccccc3c1=O)C(=O)c1ccccc1C2=O`, the minimal inhibitory concentration (MIC) in data set [1] was over 32 µg/mL.

On to `O=C1c2ccccc2C(=O)c2c1c1ccccc1c(=O)n2Cc1ccccc1C(F)(F)F`, for which, in data set [1], the MIC was over 32 µg/mL.

As to `C=CCn1c2c(c3ccccc3c1=O)C(=O)c1ccccc1C2=O`, the MIC in data set [1] is over 32 µg/mL.

Take `COc1ccc(Cn2c3c(c4ccccc4c2=O)C(=O)c2ccccc2C3=O)cc1`: in data set [1], the lowest concentration to inhibit growth (MIC) was 32 µg/mL (≈ 80.9 µM).
